Measured values from ChEMBL document CHEMBL3853298, “Total synthesis and in vitro bioevaluation of clavaminols A, C, H & deacetyl clavaminol H as potential chemotherapeutic and antibiofilm agents” (Eur J Med Chem, 2016).
Values after ≈ are worked out from the molar mass of the structure shown. Active and inactive are the calls of the source. No cut-off for these calls is given here.

Tests used:
Staphylococcus aureus [1] = assay: Antibacterial activity against Staphylococcus aureus MLS16 MTCC 2940 after 24 hrs by well diffusion method; type: functional; conditions: MLS16 MTCC 2940, 24 h
Outline: (§1)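 Bacteria spread (0.1 mL suspension) on Mueller-Hinton agar; 6.0 mm wells loaded with compound over a 250 to 0.48 per-well dose range, methanol as negative control. Incubated 24 h at 37 °C. MIC taken as the lowest concentration still giving an inhibition zone. Duplicates, mean reported.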

Escherichia coli [2] = assay: Antibacterial activity against Escherichia coli MTCC 739 after 24 hrs by well diffusion method; type: functional; conditions: MTCC 739, 24 h; outline: as §1
Pseudomonas aeruginosa [3] = assay: Antibiofilm activity against Pseudomonas aeruginosa MTCC 2453 incubated for 24 hrs under static condition by crystal violet staining-based assay; type: functional
Outline: (§2)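 Strains grown overnight in tryptone soy broth with 0.5% glucose. Compound (250 to 0) mixed with inoculum at 5 × 10^5 CFU/mL in polystyrene microtiter plates. Non-adherent cells washed off with PBS; wells stained with 0.1% crystal violet, dye solubilised in 95% ethanol, absorbance read at 540 nm. IC50 for 50% biofilm inhibition taken from dose-response curves. Triplicates, mean ± S.D.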

Staphylococcus aureus [4] = assay: Bactericidal activity against Staphylococcus aureus MLS16 MTCC 2940 after 24 hrs; type: functional; conditions: MLS16 MTCC 2940, 24 h
Outline: (§3)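 Broth macrodilution in Mueller Hinton broth, compound serially diluted from 150 down to 0. Overnight bacterial culture added to a final 1.5 × 10^8 CFU/mL (0.5 McFarland), 24 h at 37 °C. Suspension then subcultured onto Mueller Hinton agar for 24 h at 37 °C. MBC is the lowest concentration killing the strain. Duplicates.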

Escherichia coli [5] = assay: Bactericidal activity against Escherichia coli MTCC 739 after 24 hrs; type: functional; conditions: MTCC 739, 24 h; outline: as §3
Staphylococcus aureus [6] = assay: Antibiofilm activity against Staphylococcus aureus MTCC 96 incubated for 24 hrs under static condition by crystal violet staining-based assay; type: functional; outline: as §2
Staphylococcus aureus [7] = assay: Bactericidal activity against Staphylococcus aureus MTCC 96 after 24 hrs; type: functional; conditions: MTCC 96, 24 h; outline: as §3
Micrococcus luteus [8] = assay: Bactericidal activity against Micrococcus luteus MTCC 2470 after 24 hrs; type: functional; conditions: MTCC 2470, 24 h; outline: as §3
Bacillus subtilis [9] = assay: Antibiofilm activity against Bacillus subtilis MTCC 121 incubated for 24 hrs under static condition by crystal violet staining-based assay; type: functional; outline: as §2
Micrococcus luteus [10] = assay: Antibacterial activity against Micrococcus luteus MTCC 2470 after 24 hrs by well diffusion method; type: functional; conditions: MTCC 2470, 24 h; outline: as §1
Escherichia coli [11] = assay: Antibiofilm activity against Escherichia coli MTCC 739 incubated for 24 hrs under static condition by crystal violet staining-based assay; type: functional; outline: as §2
Bacillus subtilis [12] = assay: Bactericidal activity against Bacillus subtilis MTCC 121 after 24 hrs; type: functional; conditions: MTCC 121, 24 h; outline: as §3
Micrococcus luteus [13] = assay: Induction of intracellular ROS accumulation in Micrococcus luteus MTCC 2470 sessile biofilm cells at 0.5 to 4 ug/ml after 24 hrs by DCFH-DA staining-based assay; type: functional, cell-based
Outline: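 Intracellular ROS was measured in M. luteus MTCC 2470 biofilms grown in 24-well plates. Mature biofilms were treated and incubated 24 h at 30 °C together with […] DCFH-DA. Well contents were centrifuged at 5000 × g for 10 min. Fluorescence (ex 485/em 535 nm) was read separately for supernatant and for sessile cells resuspended in PBS. Triplicate, mean ± S.D.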

Micrococcus luteus [14] = assay: Antibiofilm activity against Micrococcus luteus MTCC 2470 incubated for 24 hrs under static condition by crystal violet staining-based assay; type: functional; outline: as §2
Pseudomonas aeruginosa [15] = assay: Antibacterial activity against Pseudomonas aeruginosa MTCC 2453 after 24 hrs by well diffusion method; type: functional; conditions: MTCC 2453, 24 h; outline: as §1
Staphylococcus aureus [16] = assay: Antibacterial activity against Staphylococcus aureus MTCC 96 after 24 hrs by well diffusion method; type: functional; conditions: MTCC 96, 24 h; outline: as §1
Raoultella planticola [17] = assay: Bactericidal activity against Klebsiella planticola MTCC 530 after 24 hrs; type: functional; conditions: MTCC 530, 24 h; outline: as §3
Bacillus subtilis [18] = assay: Antibacterial activity against Bacillus subtilis MTCC 121 after 24 hrs by well diffusion method; type: functional; conditions: MTCC 121, 24 h; outline: as §1
Raoultella planticola [19] = assay: Antibiofilm activity against Klebsiella planticola MTCC 530 incubated for 24 hrs under static condition by crystal violet staining-based assay; type: functional; outline: as §2
Raoultella planticola [20] = assay: Antibacterial activity against Klebsiella planticola MTCC 530 after 24 hrs by well diffusion method; type: functional; conditions: MTCC 530, 24 h; outline: as §1
Pseudomonas aeruginosa [21] = assay: Bactericidal activity against Pseudomonas aeruginosa MTCC 2453 after 24 hrs; type: functional; conditions: MTCC 2453, 24 h; outline: as §3
Staphylococcus aureus [22] = assay: Antibiofilm activity against Staphylococcus aureus MLS16 MTCC 2940 incubated for 24 hrs under static condition by crystal violet staining-based assay; type: functional; outline: as §2

O=C(O)c1cn(C2CC2)c2cc(N3CCNCC3)c(F)cc2c1=O [CIPROFLOXACIN]
MIC (Staphylococcus aureus [1]): 0.9 µg/mL (≈ 2.72 µM) | MIC (Escherichia coli [2]): 0.9 µg/mL (≈ 2.72 µM) | INH (Pseudomonas aeruginosa [3]): 0.7 µg/mL | MBC (Staphylococcus aureus [4]): 0.9 µg/mL (≈ 2.72 µM) | MBC (Escherichia coli [5]): 0.9 µg/mL (≈ 2.72 µM) | IC50 (Staphylococcus aureus [6]): 0.6 µg/mL (≈ 1.81 µM) | MBC (Staphylococcus aureus [7]): 0.9 µg/mL (≈ 2.72 µM) | MBC (Micrococcus luteus [8]): 1.9 µg/mL (≈ 5.73 µM) | IC50 (Bacillus subtilis [9]): 0.7 µg/mL (≈ 2.11 µM) | MIC (Micrococcus luteus [10]): 0.9 µg/mL (≈ 2.72 µM) | INH (Escherichia coli [11]): 0.8 µg/mL | MBC (Bacillus subtilis [12]): 1.9 µg/mL (≈ 5.73 µM) | Activity (Micrococcus luteus [13]): Active | IC50 (Micrococcus luteus [14]): 0.5 µg/mL (≈ 1.51 µM) | MIC (Pseudomonas aeruginosa [15]): 0.9 µg/mL (≈ 2.72 µM) | MIC (Staphylococcus aureus [16]): 0.9 µg/mL (≈ 2.72 µM) | MBC (Raoultella planticola [17]): 0.9 µg/mL (≈ 2.72 µM) | MIC (Bacillus subtilis [18]): 0.9 µg/mL (≈ 2.72 µM) | IC50 (Raoultella planticola [19]): 0.6 µg/mL (≈ 1.81 µM) | MIC (Raoultella planticola [20]): 0.9 µg/mL (≈ 2.72 µM) | MBC (Pseudomonas aeruginosa [21]): 1.9 µg/mL (≈ 5.73 µM) | IC50 (Staphylococcus aureus [22]): 0.4 µg/mL (≈ 1.21 µM)
